Data from ChEMBL document CHEMBL5260794, “Synthesis and biological evaluation of a new class of benzothiazines as neuroprotective agents” (Eur J Med Chem, 2017).
Calls of active or inactive are those of the source. The calls are words filed in the database; no cut-off is given here.

Legend:
[1] = tested on: SH-SY5Y; assay: Neuroprotective activity against glutamate-induced toxicity in human SH-SY5Y cells assessed as reduction in cell shrinkage at 10 uM pretreated for 1 hr followed by glutamate challenge measured after 24 hrs by phase-contrast light microscopic analysis; format: functional, cell-based; settings: time 25.0 hrs
Outline: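 SH-SY5Y cells attached 24 h, then pretreated 1 h with compound (0.1-10 μM) before glutamate 50 mM for 24 h. Viability by MTT. Morphology under phase-contrast microscope, scored by the USP 28 grade scale (0-4). Mean ± SEM of 4 independent experiments run in triplicate or quadruplicate, ANOVA with Dunnett test.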

[2] = species on record: Rattus norvegicus; assay: Inhibition of persistent voltage-dependent sodium current in Wistar rat brain piriform cortex layer at 15 uM by whole cell patch clamp method; format: functional
[3] = species on record: Rattus norvegicus; assay: Neuroprotective activity against oxygen glucose deprivation/reperfusion-induced Wistar rat cortical brain assessed as reduction in glutamate release relative to control; format: functional; design: concentration or dose not given beside the values
Outline: (§1)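 Male Wistar rat cortical slices (400 μm) in oxygenated ACSF, pH 7.4, 1 h at room temperature, then 30 min at 37 °C. OGD for 30 min in glucose-free ACSF with 11 mM sucrose under 95% N₂/5% CO₂. Compound added in the reoxygenation buffer. Glutamate and LDH release measured. Mean ± SEM of at least four experiments, ANOVA with Dunnett test.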

[4] = species on record: Rattus norvegicus; assay: Inhibition of persistent voltage-dependent sodium current in Wistar rat brain piriform cortex layer at 50 uM by whole cell patch clamp method; format: functional
[5] = species on record: Rattus norvegicus; assay: Inhibition of transient voltage-dependent sodium current in Wistar rat brain piriform cortex layer by whole cell patch clamp method; format: functional
[6] = species on record: Rattus norvegicus; assay: Inhibition of transient voltage-dependent sodium current in Wistar rat brain piriform cortex layer assessed as reduction in maximal current amplitude at 15 uM by whole cell patch clamp method; format: functional
[7] = tested on: SH-SY5Y; assay: Neuroprotective activity against 6-OHDA-induced toxicity in human SH-SY5Y cells assessed as increase in cell viability at 10 uM pretreated for 1 hr followed by 6-OHDA challenge measured after 2 hrs by MTT assay; format: functional, cell-based; settings: time 3.0 hrs
Outline: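 SH-SY5Y cells attached 24 h, then pretreated 1 h with compound (0.1-10 μM) and challenged with 6-OHDA 55 μM for 2 h. 6-OHDA made fresh in nitrogen-gassed 5 μM ascorbic acid, and controls received medium with ascorbic acid. Viability by MTT. Mean ± SEM of 4 independent experiments run in triplicate or quadruplicate, ANOVA with Dunnett test.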

[8] = species on record: Rattus norvegicus; assay: Neuroprotective activity against oxygen glucose deprivation/reperfusion-induced Wistar rat cortical brain assessed as reduction in LDH release by measuring minimal effective concentration; format: functional; outline: as §1
[9] = tested on: SH-SY5Y; assay: Neuroprotective activity against glutamate-induced toxicity in human SH-SY5Y cells assessed as reduction in ROS production at 0.1 to 10 uM by DCFH-DA staining based assay; format: functional, cell-based; settings: dose 0.1-10 µM, time 24.0 hrs, TDE = time-dependent effect
Outline: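 SH-SY5Y cells loaded with DCFH-DA (5 μM, 30 min) and washed before treatment. Pretreated 1 h with compound (0.1-10 μM), then glutamate 50 mM. Fluorescence (ex 485/em 535 nm) read at 1 h or 24 h and expressed as % inhibition of glutamate-induced ROS. 4 independent experiments.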

[10] = species on record: Rattus norvegicus; assay: Inhibition of transient voltage-dependent sodium current in Wistar rat brain piriform cortex layer assessed as negative shift of inactivation function at 15 uM by whole cell patch clamp method; format: functional
[11] = species on record: Rattus norvegicus; assay: Inhibition of transient voltage-dependent sodium current in Wistar rat brain piriform cortex layer assessed as reduction in maximal current amplitude at 5 uM by whole cell patch clamp method; format: functional
[12] = species on record: Rattus norvegicus; assay: Inhibition of persistent voltage-dependent sodium current in Wistar rat brain piriform cortex layer at 5 uM by whole cell patch clamp method; format: functional
[13] = tested on: SH-SY5Y; assay: Neuroprotective activity against glutamate-induced toxicity in human SH-SY5Y cells assessed as reduction in ROS production measured after 24 hrs by DCFH-DA staining based assay; format: functional, cell-based; settings: dose 0.1-10 µM
Outline: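 Human SH-SY5Y neuroblastoma cells were preloaded with DCFH-DA (5 μM, 30 min) and washed in PBS. They were then pretreated for 1 h with compound (0.1-10 μM; DMSO stock diluted in PBS, final DMSO <0.01%) and challenged with glutamate (50 mM). Fluorescence (ex 485/em 535 nm) was read at 24 h and expressed as % inhibition of glutamate-induced ROS. Data are mean ± SEM of 4 experiments run in triplicate or quadruplicate.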

[14] = tested on: SH-SY5Y; assay: Neuroprotective activity against 6-OHDA-induced toxicity in human SH-SY5Y cells assessed as reduction in condensed and fragmented nuclei at 0.1 uM pretreated for 1 hr followed by 6-OHDA challenge measured after 2 hrs by DAPI staining based assay relative to control; format: functional, cell-based; settings: time 3.0 hrs
[15] = species on record: Rattus norvegicus; assay: Inhibition of high voltage-activated calcium current in Wistar rat brain piriform cortex assessed as time required to inhibit barium current by whole cell patch clamp method; format: functional
Outline: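 Acutely dissociated P15-P22 Wistar rat piriform cortex neurons recorded whole-cell at holding -70 mV. 5 mM Ba²⁺ was the charge carrier, with a Cs methanesulfonate pipette. HVA currents evoked by step or ramp protocols from -60 mV. Compound applied by local perfusion (DMSO 0.02-0.67%). Peak I_Ba amplitude tracked over time, and concentration-response fitted with the sum of two Hill functions.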

## CCN(CC)/C(C)=N/C1=Nc2ccccc2CS1
[1]
  Activity: Active
[2]
  inhibition in vivo at 15 µM: 77%
[3]
  Activity: 100%
[4]
  inhibition in vivo at 50 µM: 91.8%
[5]
  inhibition: Dose-Dependent Effect
[6]
  inhibition in vivo at 15 µM: 24.2%
[7]
  Activity: Active
[8]
  MEC: 0.1 µM
[9]
  Activity: Tde
[10]
  Activity: 11.8 mV
[11]
  inhibition in vivo at 5 µM: 26.4%
[12]
  inhibition in vivo at 5 µM: 70.7%
[13]
  Activity: Dose-Dependent Effect
[14]
  Activity: Active

## CCCN(CCC)/C(C)=N/C1=Nc2ccccc2CS1
[1]
  Activity: Active
[15]
  Time: 128.2 ms
[3]
  Activity: 90.5%
[7]
  Activity: Active
[8]
  MEC: 0.1 µM
[9]
  Activity: Tde
[13]
  Activity: Dose-Dependent Effect
[14]
  Activity: Active
